# Assay results from PubChem BioAssay AID540295 (The Scripps Research Institute Molecular Screening Center, 2011).
# About 1,700 (0.47%) of roughly 360,000 compounds were called active. Many of the other results were omitted from the sample, so actives are more common in it than they were. Unmarked numbers belong to inactive results.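 How the source made its calls: active means inhibition above its plate's cutoff, the mean of tested wells on that plate plus 3 SD (cut at about 29% in these data); inactive means the rest.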
# Molecular target: Melanocortin receptor 4 (Homo sapiens) (UniProt P32245)
# Sequence (P32245 whole entry, looked up): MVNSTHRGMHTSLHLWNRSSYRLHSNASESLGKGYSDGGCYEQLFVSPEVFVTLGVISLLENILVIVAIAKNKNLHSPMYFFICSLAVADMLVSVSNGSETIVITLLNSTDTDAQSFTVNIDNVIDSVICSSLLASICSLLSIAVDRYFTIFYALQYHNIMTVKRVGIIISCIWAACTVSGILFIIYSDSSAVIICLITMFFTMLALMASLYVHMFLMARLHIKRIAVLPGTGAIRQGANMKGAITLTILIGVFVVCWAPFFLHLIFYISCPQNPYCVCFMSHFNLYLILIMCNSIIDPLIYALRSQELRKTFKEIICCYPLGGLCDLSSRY
# Assay: MC4R antagonists of cAMP signaling, primary screen, cell-based, TR-FRET, antagonist arm of biased-ligand search (AID 540295);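 further: 0% = Melanotan II alone and 100% = Melanotan II plus saturating MCL0020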
# Conditions: MC4R-expressing cells, MTII-stimulated cAMP, LANCE TR-FRET; at 6.5 µM; active compounds read high
# Outline: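 System: U2OS-MC4R stable cell line; Technique: Eu-cAMP/anti-cAMP TR-FRET, emission 671 nm; Repeats: single well per compound; Also added: Melanotan II; Dosing: one concentration, 6.5 µM nominal; Schedule: 30-min compound, 1-h challenge, 1-h detection, room temperature.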
row,Structure (SMILES),inhibition
1,Cc1ccc(S(=O)(=O)CCC(=O)OCC(=O)N(C)Cc2ccccc2)cc1,33.6% (active)
2,Cc1ccc(NC(=O)C(C)OC(=O)C2CC3CCCC(C2)C3=O)cc1S(=O)(=O)N1CCOCC1 (centres undefined),-1.35%
3,O=C(NCCc1c[nH]c2ccccc12)c1cc2ccccc2oc1=O,-0.76%
4,COC(=O)c1ccc(CSc2ccc(S(=O)(=O)N3CCCCC3)cn2)cc1,0.99%
5,O=C(Oc1ccc(-c2nnco2)cc1)c1ccc(F)c(S(=O)(=O)N2CCOCC2)c1,16.3%
6,C=C(C)Cn1c(N2CCCC2)nc2c1c(=O)[nH]c(=O)n2C,-7.2%
7,O=C(Nc1nnc(Cc2ccc(Cl)cc2)s1)c1cccnc1,33.8% (active)
8,Cc1ccc(C)c(OCCC(=O)OCC(=O)c2ccc3c(c2)NC(=O)CO3)c1,2.21%
9,Cc1ccc(NC(=O)C(C)OC(=O)Cc2c[nH]c3ccccc23)cc1S(=O)(=O)N1CCOCC1 (centres undefined),28.7% (active)
10,S=C(Cc1ccc(Cl)cc1)N1CCOCC1,2.15%
11,CN(CCC#N)c1ncnc2scc(-c3ccccc3)c12,-6.59%
12,COC(=O)c1sc(-c2ccc(C(C)(C)C)cc2)cc1NC(=O)/C=C/C(=O)O,37.3% (active)
13,C=CCn1c(=S)[nH]c2scc(-c3ccco3)c2c1=O,29.6% (active)
14,CC1(C)C(=O)Nc2ccccc2N1C(=O)COC(=O)Cn1cnc2ccccc2c1=O,13.1%
15,Cc1ccc([N+](=O)[O-])cc1S(=O)(=O)N1CCCN(C)CC1,-8.59%
16,COC(=O)C1=C(C(=O)OC)C(c2cc([N+](=O)[O-])ccc2O)c2sc(=O)[nH]c2S1 (centres undefined),33.3% (active)
17,Cc1cc(C)cc(NC(=S)NCCc2c[nH]c3ccccc23)c1,7.21%
18,Cc1ccc(SC(C)C(=O)NCc2ccc(F)cc2)cc1 (centres undefined),-3.51%
19,O=C(COc1ccc(-n2cnnn2)cc1)Nc1ccccc1Cl,-4.5%
20,C=CCn1c(SCC(=O)c2c(N)n(C)c(=O)n(C)c2=O)nc2sc(CC)cc2c1=O,8.69%
21,Cc1c(CNCCc2ccccc2)c(C(=O)O)c(C)n1-c1ccccc1,11.5%
22,O=C(CCNC(=O)C1CCN(S(=O)(=O)c2ccccc2)CC1)NC1CC1,8.45%
23,CCCCOc1ccc(C(=O)N/C(=C/C=C/c2ccccc2)C(=O)N2CCOCC2)cc1,3.43%

row,Structure (SMILES),inhibition
1,CS/C(=C\C(=O)c1ccco1)Nc1ccccc1Cl,12.1%
2,Cc1cccc(C(=O)N2CCCC(Nc3ccc(C(C)C)cc3)C2)n1 (centres undefined),-4.44%
3,COc1ccc(NC(=O)CN2C(=O)NC(C)(c3ccccc3)C2=O)cn1 (centres undefined),-0.87%
4,Cc1cc(C)c(NC(=O)CN2C(=O)NC(Cc3ccccc3)C2=O)c(C)c1 (centres undefined),-8.57%
5,CN(C)C(CNC(=O)c1cccc(C#N)c1)c1ccco1 (centres undefined),0.76%
6,COc1ccc2oc(N)nc2c1,-3.46%
7,O=C(O)C(=Cc1ccc([N+](=O)[O-])cc1)CCc1ccccc1,-2.43%
8,CC[C@@H]1Cc2cc(O)ccc2C2=C1c1ccc(O)cc1C[C@H]2CC,10.4%
9,O=C(NCC1CCCO1)c1ccc(S(=O)(=O)Nc2ccc(F)cc2)cc1 (centres undefined),1.8%
10,CSc1nnc(NC(=O)c2nc(S(=O)(=O)Cc3ccc(C)cc3)ncc2Cl)s1,44.6% (active)
11,Cc1cc(=O)c2ccc(NC(=O)c3ccccc3)cc2[nH]1,0.31%
12,C=CC(=O)OCCOCCOCCOCCOC(=O)C=C,-0.74%
13,COc1cccc(NC(=O)c2ccccc2N(Cc2ccccc2)S(C)(=O)=O)c1,4.09%
14,Cc1oc2cc(Br)c(O)c(Br)c2c1C(=O)c1ccccc1,0.99%
15,Cn1ccs/c1=N\S(=O)(=O)c1ccc(C(C)(C)C)cc1,8.67%
16,CCOc1ccc(-c2nc(N)ncc2-c2ccccc2OC)c(O)c1,-2.31%
17,Cc1ccc(Cl)cc1-c1ccc(/C=N/n2cnnc2)o1,-0.99%
18,CC1=NN(C(C)C)C(=O)C1,6.17%
19,CCOC(=O)c1c(C(C#N)C#N)cc(C)nc1C,1.49%
20,CCc1nn(CCCC(=O)Nc2ccc(C)cc2C)c(=O)c2cc3occc3n12,-1.71%
21,CC(C)c1ccc(NC(=O)CCN2C(=O)c3ccc([N+](=O)[O-])cc3C2=O)cc1,7.45%
22,COc1ccc(NS(=O)(=O)c2ccc(N3CCOCC3)c(NC(=O)/C=C/C(=O)O)c2)cc1,0.91%
23,CC/C(Cc1ccccc1)=N/NC(=O)CCn1nnc2ccccc21,9.16%

row,Structure (SMILES),inhibition
1,Cc1ccc(CSc2nnc(-c3cnccn3)n2C)cc1,29.1% (active)
2,Cc1cc(C(=O)N2CCN(c3ccccn3)CC2)c(C)o1,-0.72%
3,COc1ccc(Cl)cc1NC(=O)NCC1CCN(Cc2ccccc2F)CC1,3.98%
4,O=C(Cn1nnc2ccccc2c1=O)Nc1cc(C(F)(F)F)ccc1N1CCOCC1,30.3% (active)
5,O=C(COC(=O)CSc1ccccc1)Nc1ccc(F)cc1F,9.52%
6,CCN(CC(=O)NCCCN1CCOCC1)S(=O)(=O)c1cc(Cl)ccc1Cl,30.2% (active)
7,Cc1ccc(S(=O)(=O)CCC(=O)OCC(=O)N(C)C2CCS(=O)(=O)C2)cc1 (centres undefined),0.56%
8,COc1ccc(Cc2cc(-c3ccc(F)cc3)n[nH]c2=O)cc1,9.23%
9,COC(=O)c1sc(NC(=O)COC(=O)C2CCC2)c(C(=O)OC)c1C,3.01%
10,Cc1cc(-n2cnc(-c3cn(C)nc3C)n2)no1,3.28%
11,O=C(Nc1nn(Cc2ccccc2F)cc1Br)c1cccs1,11.3%
12,CC(NS(=O)(=O)c1ccc(Br)cc1)C(=O)NCC1CCCO1 (centres undefined),40.5% (active)
13,CCOC(=O)c1c(C)oc2cc(Sc3ccccc3)c(O)c(O)c12,6.42%
14,CCn1c2ccccc2c2cc(NC(=O)COC(=O)c3cc(S(=O)(=O)N4CCCCC4)ccc3Cl)ccc21,-0.18%
15,O=C(N/N=C\c1ccc(-c2ccc(Cl)c(Cl)c2)o1)C(=O)N1CCCC1,4.11%
16,O=C(Nc1ccccc1F)c1cc(S(=O)(=O)N2CCCCC2)cs1,3.77%
17,CC1(C)Cc2ccccc2/C(=C/C(=O)c2ccccc2)N1,-4.86%
18,O=NN(CCCl)C(=O)NCCc1cccc[n+]1[O-],7.72%
19,Cc1ccc(SC(CC(=O)c2ccc(C(C)(C)C)cc2)C(=O)O)cc1 (centres undefined),31.2% (active)
20,O=C(NCc1ccccc1)C1=C[C@@H](c2ccccc2)C[C@@H](OCCCCO)O1,-12.3%
21,O=C1c2ccccc2C(=O)N1CCc1nn[nH]n1,14.6%
22,CCOC(=O)c1c(NC(=O)CCl)sc(C(=O)N(CC)CC)c1C,32.6% (active)
23,O=C(c1ccccc1)N1CCN(c2cc(-c3ccccc3)nc3cc(-c4cccc(Cl)c4)nn23)CC1,1.52%

row,Structure (SMILES),inhibition
1,CC=CCn1c(SCCCc2ccccc2)nc2c1c(=O)[nH]c(=O)n2C,-6.73%
2,O=C1NC[C@@H](c2ccccc2)OC(=O)[C@H](Cc2ccc(F)cc2)CC/C=C/C[C@H]1CC(=O)N(CCO)Cc1ccccc1,7.53%
3,C=Cn1c(C(=O)O)ccc1-c1ccc(OC)cc1,28.8% (active)
4,O=C(NC1=CC(=O)c2ccccc2C1=O)c1ccccc1,34.6% (active)
5,CCOC(=O)C1(C)CCCN(C(=O)c2ccc(F)c(Cl)c2)C1 (centres undefined),-0.84%
6,CC(=O)c1ccc(S(=O)(=O)Nc2ccc(-c3ccc4nncn4n3)cc2)cc1,4.19%
7,COc1ccc(S(=O)(=O)N(C)CC(=O)NCCCN2CCOCC2)cc1Cl,8.85%
8,NC1=NC(=O)C(Cc2cccc(Cl)c2)S1 (centres undefined),6.88%
9,Cc1cc(C)c2nc(-c3cccnc3)cc(C(=O)Nc3ccc(S(=O)(=O)Nc4onc(C)c4C)cc3)c2c1,19.9%
10,CCC1CCCCN1CCCNC(=O)c1cc2c(Cl)nc3ccccc3c2s1 (centres undefined),-9.04%
11,C[C@@H](NC(=O)c1nc[nH]c1C(=O)N1CCN(C(=O)OC(C)(C)C)CC1)c1ccccc1,15.2%
12,COC(=O)[C@H](Cc1ccccc1)NC(=O)[C@@H]1C[C@H]1[C@@H](NC(=O)OCc1ccccc1)c1ccccc1,29.7% (active)
13,Cc1ccccc1-c1n[nH]c(=S)n1/N=C/c1ccc(-c2ccccc2Br)o1,28.7% (active)
14,COc1ccc(CCN=C2SCC(=O)N2C)cc1OC,10.4%
15,COCC(C)NC(=O)c1ccc(-n2nc(C(F)(F)F)cc2-c2cccs2)cc1 (centres undefined),11.7%
16,COC(=O)c1c(C)[nH]c(C)c1-c1ccc([N+](=O)[O-])cc1,-0.44%
17,CCn1c2ccccc2c2cc(NC(=S)N3CCOCC3)ccc21,-0.62%
18,Cc1cccc(-c2cnc(C(O)c3ccc4ccccc4c3)[nH]2)c1 (centres undefined),5.06%
19,COc1ccc(-c2ccc(CCC(=O)O)n2NC(=O)c2ccc(C(C)(C)C)cc2)cc1,11.2%
20,CCc1nc2c(OCc3ccc(C(F)(F)F)cc3)cccn2c1N(C)C(=O)CC(C)C,6.64%
